These results are taken from ChEMBL document CHEMBL1139314, “Discovery and structure-activity relationships of 4-aminoquinazoline derivatives, a novel class of opioid receptor like-1 (ORL1) antagonists” (Bioorg Med Chem, 2009).

Experiment [1] can be described thus: Displacement of [3H]nociceptin from human ORL1 receptor expressed in CHO-K1 cells. It counts as cell-based. Put shortly:
(§1)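 Competition binding used membranes from stably transfected CHO-K1 cells. The radioligand was leucyl-[3H]nociceptin for ORL1 and [3H]diprenorphine for mu, delta and kappa. Nonspecific binding was defined with unlabeled nociceptin (ORL1), naloxone (mu), naltrindole (delta) or naloxone benzoylhydrazone (kappa). Incubation was 1 h at 25 °C in 50 mM Tris-HCl pH 7.8 with 5 mM MgCl2, 1 mM EGTA and 0.1% BSA. Samples were filtered on PEI-soaked GF/B filters and counted. Ki was derived by Cheng–Prusoff.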
(In general: In a radioligand displacement assay an active substance lowers the binding of a labelled ligand.)

The nature of experiment [2]: Selectivity ratio of Ki for rat mu opioid receptor to Ki for human ORL1 receptor. Put shortly:
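Membranes came from CHO-K1 cells expressing rat mu opioid receptor ([3H]diprenorphine; naloxone defines nonspecific binding) or human ORL1 ([3H]nociceptin; unlabeled nociceptin). Ki values were calculated by Cheng–Prusoff.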

The target in experiment [3] is Mu-type opioid receptor (Rattus norvegicus, UniProt P33535). The experiment in a line: Displacement of [3H]diprenorphine from rat mu opioid receptor expressed in CHO-K1 cells. The experiment is classed as cell-based. In a few lines: as §1
Mu-type opioid receptor (Rattus norvegicus, UniProt P33535), sequence (P33535 whole entry): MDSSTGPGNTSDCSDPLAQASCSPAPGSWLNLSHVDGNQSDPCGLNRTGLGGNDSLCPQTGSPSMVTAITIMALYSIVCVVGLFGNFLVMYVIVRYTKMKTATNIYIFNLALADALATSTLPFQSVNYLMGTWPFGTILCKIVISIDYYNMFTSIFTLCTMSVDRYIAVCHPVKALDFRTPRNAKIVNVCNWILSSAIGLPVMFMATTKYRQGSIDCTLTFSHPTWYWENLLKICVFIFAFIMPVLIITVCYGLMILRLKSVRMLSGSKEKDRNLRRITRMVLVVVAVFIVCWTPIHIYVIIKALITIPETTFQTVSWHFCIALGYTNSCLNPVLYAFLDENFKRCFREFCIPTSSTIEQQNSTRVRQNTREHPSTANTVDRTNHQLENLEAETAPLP
Experiment [4] concerns the target Delta-type opioid receptor (Rattus norvegicus, UniProt P33533). Kind of experiment: Displacement of [3H]diprenorphine from rat delta opioid receptor expressed in CHO-K1 cells. It counts as cell-based. Put shortly: as §1
Experiment [5] deals with Mu-type opioid receptor (Homo sapiens, UniProt P35372). Kind of experiment: Displacement of [3H]diprenorphine from human mu opioid receptor expressed in CHO-K1 cells. The experiment is classed as cell-based. Put shortly:
as §1

The subject of the next experiment is CHO-K1. The experiment in a line: Antagonist activity at human ORL1 receptor expressed in CHO-K1 cells assessed as inhibition of forskolin-stimulated cAMP accumulation. The experiment is classed as functional, cell-based. In a few lines:
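CHO-K1 cells stably expressing human ORL1 were preincubated 5 min at 37 °C, 5% CO2, in Krebs-Henseleit solution (pH 7.4) with 0.5 mM IBMX. Forskolin (3 μM final) and test compound (1–1000 nM) were then added with or without nociceptin and incubated 10 min at 37 °C. Cells were lysed, and intracellular cAMP was measured by enzyme immunoassay the same day.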

Experiment [6] can be described thus: Antagonist activity at human ORL1 receptor expressed in CHO-K1 cells assessed as inhibition of cAMP accumulation.
Experiment [7] concerns the target Kappa-type opioid receptor (Rattus norvegicus, UniProt P34975). The experiment in a line: Displacement of [3H]diprenorphine from rat kappa opioid receptor expressed in CHO-K1 cells. The experiment is classed as cell-based. In a few lines: as §1

SMILES strings stand for the structures. Active and inactive are the calls of the source. No cut-off for these calls is given here.

Mu-type opioid receptor (Homo sapiens, UniProt P35372), sequence (P35372 whole entry): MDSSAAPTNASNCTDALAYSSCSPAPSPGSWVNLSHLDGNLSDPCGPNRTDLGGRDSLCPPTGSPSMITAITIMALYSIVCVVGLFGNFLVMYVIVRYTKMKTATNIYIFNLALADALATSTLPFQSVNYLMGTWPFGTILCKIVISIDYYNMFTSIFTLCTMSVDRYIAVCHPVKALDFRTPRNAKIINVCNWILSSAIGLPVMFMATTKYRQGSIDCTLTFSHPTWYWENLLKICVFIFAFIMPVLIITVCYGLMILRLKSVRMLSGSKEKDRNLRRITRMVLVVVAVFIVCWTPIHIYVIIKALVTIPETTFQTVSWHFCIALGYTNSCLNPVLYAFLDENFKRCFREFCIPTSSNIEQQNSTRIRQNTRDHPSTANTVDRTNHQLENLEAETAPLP
Delta-type opioid receptor, sequence (P33533 whole entry): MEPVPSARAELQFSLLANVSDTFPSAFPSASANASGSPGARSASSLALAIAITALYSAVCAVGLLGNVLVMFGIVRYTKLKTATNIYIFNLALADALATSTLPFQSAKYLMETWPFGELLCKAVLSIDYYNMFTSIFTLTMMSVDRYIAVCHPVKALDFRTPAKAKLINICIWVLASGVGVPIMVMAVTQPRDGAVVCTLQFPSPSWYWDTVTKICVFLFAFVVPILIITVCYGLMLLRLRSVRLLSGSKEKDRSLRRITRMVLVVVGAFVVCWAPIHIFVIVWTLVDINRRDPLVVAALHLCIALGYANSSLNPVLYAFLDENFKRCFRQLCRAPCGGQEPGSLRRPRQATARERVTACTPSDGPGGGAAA
Kappa-type opioid receptor, sequence (P34975 whole entry): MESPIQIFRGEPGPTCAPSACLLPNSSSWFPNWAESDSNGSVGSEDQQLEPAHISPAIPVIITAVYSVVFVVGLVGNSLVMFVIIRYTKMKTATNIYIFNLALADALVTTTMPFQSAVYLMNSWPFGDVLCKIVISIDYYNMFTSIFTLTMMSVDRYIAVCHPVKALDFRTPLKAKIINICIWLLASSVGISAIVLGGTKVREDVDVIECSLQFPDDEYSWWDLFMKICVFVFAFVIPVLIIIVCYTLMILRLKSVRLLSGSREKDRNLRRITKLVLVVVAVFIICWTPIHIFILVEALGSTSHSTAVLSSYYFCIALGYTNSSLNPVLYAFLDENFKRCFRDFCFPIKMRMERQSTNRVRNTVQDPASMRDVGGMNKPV

Regarding `Cc1ccc2nc(/C=C/c3ccc(Cl)cc3)nc(NCCCCCCNC(=N)N)c2c1`, the figures for the Ki (in experiment [1]; at Mu-type opioid receptor [3]) were 89 nM and 300 nM, respectively. The Ratio Ki in experiment [2] came out at 3.37.

For the compound `Cc1ccc2nc(/C=C/c3ccc(Cl)cc3)nc(NCCCCCCN)c2c1`, the Ki (usually a measure of affinity in units of concentration, obtained from inhibition or displacement) was 232 nM in experiment [1] and 120 nM at Mu-type opioid receptor [3]. The Ratio Ki in experiment [2] was 0.51.

Regarding `Cc1ccc2nc(/C=C/c3ccc(Cl)cc3)nc(NCCN)c2c1`, the Ki in experiment [1] is 972 nM; at Mu-type opioid receptor [3], 240 nM. In experiment [2], the Ratio Ki amounted to 0.25.

Regarding `Cc1ccc2nc(/C=C/c3ccc(Cl)cc3)nc(N[C@H]3CCCC[C@H]3NC(=N)N)c2c1` (racemic), the Ki in experiment [1] is 43 nM; at Mu-type opioid receptor [3] it was 220 nM. For the same compound, the Ratio Ki in experiment [2] stood at 5.11.

As for `Cc1ccc2nc(/C=C/c3ccc(Cl)cc3)nc(N[C@H]3CCCC[C@@H]3N)c2c1` (racemic), the results for the Ki (in experiment [1]; on Mu-type opioid receptor [3]) were 538 nM and 180 nM, respectively. Moreover, the Ratio Ki in experiment [2] is 0.33.

As to `Cc1ccc2nc(/C=C/c3ccc(Cl)cc3)nc(N[C@H]3CC[C@H](N)CC3)c2c1`, the Ki was 795 nM in experiment [1] and 300 nM on Mu-type opioid receptor [3]. Also, in experiment [2], the Ratio Ki worked out at 0.37.

For the compound `NCCCCCCNc1nc(/C=C/c2ccc(Cl)cc2)nc2cc3ccccc3cc12`, the Ki in experiment [1] was 133 nM; on Mu-type opioid receptor [3], 410 nM. Also, the Ratio Ki in experiment [2] was found to be 3.08.

Consider `Cc1ccc2nc(/C=C/c3ccc(Cl)cc3)nc(N[C@H]3CC[C@@H](NC(=N)N)CC3)c2c1`, for which the Ki in experiment [1] amounted to 152 nM; at Mu-type opioid receptor [3] it was 60 nM. Further, the Ratio Ki in experiment [2] came to 0.39.

With `Cc1ccc2nc(/C=C/c3ccc(Cl)cc3)nc(NCCCCNC(=N)N)c2c1`, the Ki came to 160 nM in experiment [1] and 2300 nM at Mu-type opioid receptor [3]. For the same compound, in experiment [2], the Ratio Ki amounted to 14.4.

Consider `Cc1cccc2c(NCCCCCCN)nc(/C=C/c3ccc(Cl)cc3)nc12`, for which the Ki in experiment [1] came out at 653 nM; on Mu-type opioid receptor [3], 930 nM. In addition, the Ratio Ki in experiment [2] came out at 1.42.

Turning to `Cc1ccc2c(NCCCCCCN)nc(/C=C/c3ccc(Cl)cc3)nc2c1`, the values for the Ki (in experiment [1]; at Mu-type opioid receptor [3]) were 420 nM and 200 nM, respectively. The Ratio Ki in experiment [2] came out at 0.48.

Consider `Cc1ccc2nc(NC(=O)c3ccc(Cl)cc3)nc(N[C@@H]3CCCC[C@@H]3NC(=N)N)c2c1` (single isomer, unassigned), for which the Ki came out at 3.6 µM in experiment [4], 330 nM at Mu-type opioid receptor [5], 1.4 nM in experiment [1] and 2400 nM in experiment [7]. For the same compound, the outcome in the experiment on CHO-K1 was inactive. In experiment [6], the IC50 (commonly the point on the concentration scale where inhibition reaches its midpoint) was 17 nM.

With `Cc1ccc2nc(/C=C/c3ccc(Cl)cc3)nc(N[C@H]3CCCC[C@H]3N)c2c1` (racemic), the Ki in experiment [1] came out at 200 nM; at Mu-type opioid receptor [3] it was 150 nM. For the same compound, the Ratio Ki in experiment [2] turned out to be 0.75.

With `Cc1ccc2nc(NC(=O)c3ccc(Cl)cc3)nc(N[C@H]3CCCC[C@H]3NC(=N)N)c2c1` (single isomer, unassigned), the Ki in experiment [4] stood at 4.3 µM; on Mu-type opioid receptor [5], 270 nM; in experiment [1] it was 140 nM; in experiment [7] it was 510 nM.

For `CC(C)(C)c1ccc2nc(/C=C/c3ccc(Cl)cc3)nc(NCCCCCCN)c2c1`, the Ki is 292 nM in experiment [1] and 380 nM on Mu-type opioid receptor [3]. In experiment [2], the Ratio Ki came to 1.3.

Consider `Cc1cccc2nc(/C=C/c3ccc(Cl)cc3)nc(NCCCCCCN)c12`, for which the Ki in experiment [1] was 808 nM; on Mu-type opioid receptor [3], 170 nM. Further, in experiment [2], the Ratio Ki is 0.21.

On to `Cc1ccc2nc(/C=C/c3ccc(Cl)cc3)nc(NCCCCN)c2c1`, for which the Ki in experiment [1] turned out to be 194 nM; at Mu-type opioid receptor [3], 250 nM. The Ratio Ki in experiment [2] was found to be 1.29.

For the compound `Cc1ccc2nc(NC(=O)c3ccc(Cl)cc3)nc(NC3CCCCC3NC(=N)N)c2c1` (racemic), the Ki in experiment [4] was determined as 4 µM; on Mu-type opioid receptor [5], 310 nM; in experiment [1], 2.1 nM; in experiment [7], 1200 nM.

On to `Cc1ccc2nc(/C=C/c3ccc(Cl)cc3)nc(N[C@H]3CC[C@@H](N)CC3)c2c1`, for which the inhibition constant (Ki) was 162 nM in experiment [1] and 410 nM at Mu-type opioid receptor [3]. Moreover, the Ratio Ki in experiment [2] was 2.53.

Take `NCCCCCCNc1nc(/C=C/c2ccc(Cl)cc2)nc2ccc(Cl)cc12`: the results for the Ki (in experiment [1]; on Mu-type opioid receptor [3]) were 294 nM and 380 nM, respectively. In addition, the Ratio Ki in experiment [2] turned out to be 1.29.

On to `NCCCCCCNc1nc(/C=C/c2ccc(Cl)cc2)nc2ccccc12`, for which the Ki stood at 383 nM in experiment [1] and 180 nM at Mu-type opioid receptor [3]. The Ratio Ki in experiment [2] was determined as 0.47.
